Source: PubChem (Sanford-Burnham Center for Chemical Genomics)
Most compounds without a hit are left out; they make up all but 1.4% or so of the library.
CXCR6 block = CXCR6 receptor inhibitors, primary screen, cell-based, beta-arrestin, luminescence, CHO-K1 PathHunter, 1536-well | 0.36% of 360,000 active | C-X-C chemokine receptor type 6 (Homo sapiens), O00574 | inhibition, % at 20 µM; in the data active = inhibition above about 34%, passing the limit was not always enough;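 note: antagonist mode with CXCL16 agonist at 10 nM final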
APJ ag = agonists of human apelin receptor APJ, primary screen, CHO-K1 cells, PathHunter beta-arrestin, luminescence; P35414; 0% DMSO wells, 100% apelin; activation, % at 20 µM; 0.11% of 330,000 active; AID 2520, 2010;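 active = activation more than six SD over the plate average, tested at 20 µM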
Target sequence (P35414 whole entry, looked up): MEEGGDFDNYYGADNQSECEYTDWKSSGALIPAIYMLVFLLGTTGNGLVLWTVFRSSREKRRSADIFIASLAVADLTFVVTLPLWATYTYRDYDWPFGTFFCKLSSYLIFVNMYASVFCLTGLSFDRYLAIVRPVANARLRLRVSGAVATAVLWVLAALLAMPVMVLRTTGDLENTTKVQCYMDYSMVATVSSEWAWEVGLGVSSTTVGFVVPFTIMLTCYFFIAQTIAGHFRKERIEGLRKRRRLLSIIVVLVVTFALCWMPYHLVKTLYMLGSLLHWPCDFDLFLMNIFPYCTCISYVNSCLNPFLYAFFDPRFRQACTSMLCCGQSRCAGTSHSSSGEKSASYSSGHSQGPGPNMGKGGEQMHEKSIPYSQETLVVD
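system = engineered CHO-K1 APJ arrestin reporter cells | input = 1000 cells per well | timing = overnight seeding, 90 min compound at 25 °C, 1 h detection | measured by = enzyme-fragment complementation luminescence | read-out = beta-arrestin recruitment to APJ as agonist activity, luminescent signal | control set = negative DMSO alone, positive Apelin-13 at 10 nM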
CCR6 antag = CCR6 receptor antagonists, primary screen, cell-based, CHO-K1, luminescence, beta-arrestin, uHTS; 0.49% of 340,000 active; C-C chemokine receptor type 6 (Homo sapiens), P51684; inhibition, % at 20 µM; AID 493098, 2011; CHO-K1 CCR6 PathHunter beta-arrestin, CCL20-stimulated;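 active = compounds whose inhibition of the agonist-driven luminescence signal at 20 µM reaches about 50%, limit read from the data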;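 note: cells stimulated with CCL20 at 14 nM final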
APJ antagonist = antagonists of human apelin receptor APJ, primary screen, CHO-K1 cells, beta-arrestin complementation, luminescence. inhibition, % at 20 µM. AID 2521, 2010. P35414. 0.32% of 330,000 active;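 active = inhibition above about 40% at 20 µM, limit read from the data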;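 note: cells challenged with 10 nM apelin-13 agonist together with compound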
A3A deaminase = APOBEC3A ssDNA deaminase inhibitors, primary screen, selectivity assay for APOBEC3G inhibitor project, biochemical, FAM/TAMRA oligo cleavage fluorescence. DNA dC->dU-editing enzyme APOBEC-3A (Homo sapiens), P31941. recombinant A3A, FAM/TAMRA ssDNA deamination fluorescence. inhibition, % at 20 µM. 0.41% of 330,000 active;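 active = at least 40% inhibition at 20 µM here, with at most 30% in a related deaminase screen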
Target sequence (P31941 whole entry, looked up): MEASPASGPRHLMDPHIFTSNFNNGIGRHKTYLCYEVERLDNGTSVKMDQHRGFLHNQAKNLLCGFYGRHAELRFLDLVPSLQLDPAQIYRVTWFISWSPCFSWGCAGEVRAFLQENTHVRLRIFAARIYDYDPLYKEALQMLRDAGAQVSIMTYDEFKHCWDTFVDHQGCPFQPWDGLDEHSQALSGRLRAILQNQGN
A3G deaminase = APOBEC3G DNA deaminase inhibitors, primary screen, biochemical, fluorescence, single-stranded DNA substrate, uHTS; DNA dC->dU-editing enzyme APOBEC-3G (Homo sapiens), Q9HC16; recombinant A3G, ssDNA deamination FAM/TAMRA fluorescence; inhibition, % at 20 µM; 0.28% of 330,000 active; AID 493012, 2011;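 active = inhibition of at least 40% at 20 µM, with no more than 30% in the related APOBEC3A deaminase screen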
APJ ag conf = agonists of human apelin receptor APJ, confirmation, cell-based, single concentration, CHO-K1, beta-arrestin, luminescence; 10% of 310 active; activation, % at 20 µM; CHO-K1 APJ PathHunter beta-arrestin; AID 2764, 2010; shares compounds with APJ ag;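 active = activation above 40%, taking the highest of four retests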
Hits are given with their value; 0 = inactive; - = no result shown.

SMILES	CXCR6 block	APJ ag	CCR6 antag	APJ antagonist	A3A deaminase	A3G deaminase	APJ ag conf
COC(=O)C1CCN(C(=O)c2cc(S(=O)(=O)N3CCCCC3)ccc2Cl)CC1	0	0	0	0	0	0	-
O=C(Nc1ccc(N2CCN(C(=O)c3ccco3)CC2)c(Cl)c1)c1cc2ccccc2o1	0	17	0	0	0	0	0
CCCC(=O)N1CCN(c2ccc(NC(=O)c3cc4ccccc4o3)cc2Cl)CC1	0	30	0	0	0	0	0
CCOC(=O)c1c(S(=O)(=O)NC2CCN(C(=O)OCC)CC2)c(C)n(C)c1C	0	0	0	0	0	0	-
Cc1cc(C)cc(-c2nnc(SCC(=O)NCC3CCCO3)o2)c1 (stereo unspecified)	0	-	0	-	-	-	-
CC1=NOC(=O)/C1=C\c1ccc(-c2cc(Cl)ccc2Cl)o1	57	66	74	0	0	0	0
COCC(C)n1c(COc2ccccc2F)nnc1SCC(=O)Nc1oc(C)c2c(C)n[nH]c(=O)c12 (stereo unspecified)	0	0	0	0	0	0	-
CC(C)c1nc(C#N)c(NCCCn2ccnc2)o1	0	0	0	0	0	0	-
Cc1cccc(NC(=O)NN2CCN(C)CC2)c1C	0	0	0	0	0	0	-
COc1ccc(S(=O)(=O)NC(=O)C2(C)CCN2C(=O)C2CCCCC2)cc1OC (stereo unspecified)	0	-	-	-	-	-	-
COc1cc(-c2cc(=O)c3c(O)c(OC)c(OC)c(O)c3o2)ccc1O	0	28	0	0	0	0	0
Clc1ccc(CN2CCc3c([nH]c4ccccc34)C2)cc1Cl	0	85	0	0	0	0	0
N#C/C(=C/c1cc(Cl)c(O)c(Cl)c1)C(=O)N1CCCCC1	0	0	0	0	0	0	-
CCCCC1=CC2=CC(=O)C(C)(OC(=O)CC)C(=O)C2=CN1C1CCCCC1 (stereo unspecified)	0	125	0	0	0	0	54
CNC(=O)c1cc2c(cn1)[nH]c1ccccc12	0	0	0	0	0	0	-
CCN(C(=O)CSc1nc2ccccc2o1)c1c(N)n(Cc2ccccc2)c(=O)[nH]c1=O	0	0	0	0	0	0	-
Cc1ccc(O)c(C(=O)c2cnn(C(=O)COc3ccccc3C#N)c2)c1	-	0	-	0	0	0	-
COc1ccc(C(=O)N/N=C/c2ccc(OC)c(COc3ccc(F)cc3F)c2)cc1	0	0	0	0	0	0	-
COC(=O)c1cnc(Oc2ccc(NC(=O)NC(=O)c3ccccc3Cl)cc2)cc1C(F)(F)F	0	20	0	0	0	0	0
COc1ccc(/C=N/N(C(C)=O)c2nc(-c3ccc(C)cc3)cs2)cc1	0	50	0	0	0	0	0
COC(=O)CCCC1=CC2=CC(=O)C(C)(OC(=O)c3cccs3)C(=O)C2=CN1C1CCCCC1 (stereo unspecified)	0	92	0	0	0	0	0
Cc1ccc(C(=O)N(C)CC(=O)Nc2cccc(F)c2)cc1S(=O)(=O)N1CCCCC1	0	0	0	0	0	0	-
CCCCN(C)CCn1c(=S)[nH]c2cc(OCC)c(OCC)cc2c1=O	0	54	0	0	0	0	0
O=C(CNc1ccccc1N1CCCC1=O)Nc1cc(C(F)(F)F)ccc1-n1cncn1	0	0	0	0	0	0	-
C=CCn1c(-c2ccccc2[N+](=O)[O-])n[nH]c1=S	0	0	0	0	0	0	-
SMILES	CXCR6 block	APJ ag	CCR6 antag	APJ antagonist	A3A deaminase	A3G deaminase	APJ ag conf
COc1ccc(CC(=O)Nc2cccc(-c3nnc(-c4ccc(C)cc4)o3)c2)cc1OC	0	28	0	0	0	0	0
O=C(/C(=C/c1cccnc1)n1ccnc1)c1ccc(Cl)cc1Cl	0	0	0	0	0	0	-
Cc1ccc(-c2csc3nc(C)n(N)c(=O)c23)o1	0	0	0	0	0	0	-
CC(CC(=O)N1CCN(c2cccc(Cl)c2)CC1)S(=O)(=O)c1ccc2c(c1)NC(=O)CO2 (stereo unspecified)	0	33	0	0	0	0	0
Cc1ccc(S(=O)(=O)Nc2nc(-c3ccccc3)cs2)cc1	0	30	0	0	0	0	55
CCC1(c2ccc(F)cc2)NC(=O)N(CC(=O)N2CCN(C(=O)c3cccs3)CC2)C1=O (stereo unspecified)	0	0	0	0	0	0	-
O=C1N=c2ccccc2=C1c1sc(Nc2cccc(O)c2)nc1O	0	0	0	0	0	0	-
CCOC(=O)c1c(C)[nH]c(C(=O)OCC(=O)Nc2sccc2C(N)=O)c1C	0	32	0	0	0	0	0
N#Cc1cc2cc3ccccc3nc2n2c(=O)c3ccccc3nc12	0	15	0	0	0	0	0
COc1ccccc1-n1c(SC)nc(O)cc1=O	0	66	0	0	0	0	88
OC(c1cccc(Cl)c1)c1ncc(-c2ccc(C(F)(F)F)cc2)[nH]1 (stereo unspecified)	0	-	-	-	-	-	-
CC1=NOC(=O)/C1=C/c1ccc(-c2ccc(Cl)cc2)o1	64	20	-	0	0	0	0
CC(C)CCSc1cc(NCCO)c([N+](=O)[O-])c2nonc12	0	0	0	0	0	0	-
Cc1ccc(-c2ccc(/C=C3\C(=O)ON=C3c3ccccc3)o2)c([N+](=O)[O-])c1	0	16	62	0	0	0	0
Cc1ccccc1CC1SC(N)=NC1=O (stereo unspecified)	0	0	0	0	0	0	-
CC(=O)N(/N=C/c1cccc(C)c1)c1nc(-c2ccc(Br)cc2)cs1	0	0	0	0	0	0	-
CC(=O)C(Cc1ccccc1)NC(=O)COC(=O)c1cccc(C)c1[N+](=O)[O-] (stereo unspecified)	0	0	0	0	0	0	-
CN(C)Cc1c(C(=O)N/N=C/C2CC=CCC2)nnn1-c1nonc1N (stereo unspecified)	0	0	0	0	0	0	-
O=C(O)CC(Cc1ccc(Cl)cc1)C(=O)Nc1cc(Cl)ccc1Cl (stereo unspecified)	0	0	0	0	0	0	-
CC(=O)c1c(C)[nH]c(C(=O)OCC(=O)Nc2cc(Cl)ccc2[N+](=O)[O-])c1C	0	17	0	0	0	0	0
O=C(Nc1ccccc1N1CCOCC1)c1ccc([N+](=O)[O-])s1	0	10	0	0	0	0	0
